Measurements taken from ChEMBL document CHEMBL4033783, “Adventures in Scaffold Morphing: Discovery of Fused Ring Heterocyclic Checkpoint Kinase 1 (CHK1) Inhibitors” (J Med Chem, 2018).
Converted amounts (≈) assume the structure as drawn.

Key:
[1] = target: Voltage-gated inwardly rectifying potassium channel KCNH2 (Homo sapiens, UniProt Q12809)
[2] = target: T1, Serine/threonine-protein kinase Chk1 (Homo sapiens, UniProt O14757); experiment: Inhibition of CHK1 (unknown origin)
T1 sequence (O14757 whole entry): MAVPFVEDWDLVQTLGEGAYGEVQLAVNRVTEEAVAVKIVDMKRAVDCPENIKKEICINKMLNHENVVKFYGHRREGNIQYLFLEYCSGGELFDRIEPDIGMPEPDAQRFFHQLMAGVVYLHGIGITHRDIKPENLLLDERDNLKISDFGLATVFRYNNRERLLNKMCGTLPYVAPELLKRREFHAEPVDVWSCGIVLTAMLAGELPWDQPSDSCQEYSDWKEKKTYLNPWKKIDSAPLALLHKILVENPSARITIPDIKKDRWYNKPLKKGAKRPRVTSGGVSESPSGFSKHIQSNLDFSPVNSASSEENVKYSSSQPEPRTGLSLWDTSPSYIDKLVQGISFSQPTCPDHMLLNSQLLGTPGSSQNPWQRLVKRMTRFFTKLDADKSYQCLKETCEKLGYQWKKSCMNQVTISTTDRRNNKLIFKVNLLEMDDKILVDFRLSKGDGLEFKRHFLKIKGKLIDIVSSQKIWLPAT

Liver = experiment: Intrinsic clearance in human liver microsomes; format: ADME, microsome
[3] = Intrinsic clearance in Sprague-Dawley rat liver microsomes at […] after 2 mins in presence of NADPH by HPLC analysis; format: ADME, Microsome
[4] = Aqueous solubility of the compound in pH 7.4 phosphate buffer by LC-UV analysis; format: physicochemical
SW-620 = experiment: Antiproliferative activity against human SW620 cells; format: functional; conditions: for GI50: Homo sapiens, SW-620
In short: (§1)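 Proliferation-inhibition concentration-response in the tumour cell lines, run as part of a gemcitabine potentiation assay, with the compound tested as a single agent without gemcitabine. Single-agent GI50 and GI25 were derived from the response curves. Values are the mean of two duplicated runs.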

MDA-MB-231 = experiment: Antiproliferative activity against human MDA-MB-231 cells; format: functional; conditions: for GI50: Homo sapiens, MDA-MB-231
In short: as §1

[5] = target: T2, Serine/threonine-protein kinase Chk1 (Homo sapiens) (UniProt O14757)
T2 sequence (whole entry): T1 sequence (O14757 whole entry)

NCI-H460 = experiment: Antiproliferative activity against human H460 cells harboring dominant negative p53 construct; format: functional; conditions: for GI50: Homo sapiens, NCI-H460
In short: as §1

[6] = target: T2, Serine/threonine-protein kinase Chk1 (Homo sapiens); remark: listed apart in the source
[7] = target: T2, Serine/threonine-protein kinase Chk1 (Homo sapiens); remark: listed apart in the source
[8] = Half life in iv dosed mouse plasma; format: ADME, organism-based
[9] = Volume of distribution at steady state in iv dosed dog plasma; format: ADME, organism-based, Canis lupus familiaris; conditions: read-out: Vdss
[10] = Clearance in iv dosed rat plasma; format: ADME, organism-based
[11] = Clearance in iv dosed mouse plasma; format: ADME, organism-based
[12] = Half life in iv dosed dog plasma; format: ADME, organism-based, Canis lupus familiaris
[13] = Volume of distribution at steady state in iv dosed mouse plasma; format: ADME, organism-based; conditions: read-out: Vdss
[14] = Half life in iv dosed rat plasma; format: ADME, organism-based
[15] = Volume of distribution at steady state in iv dosed rat plasma; format: ADME, organism-based; conditions: read-out: Vdss
[16] = Clearance in iv dosed dog plasma; format: ADME, organism-based, Canis lupus familiaris
HCT-116 = experiment: Abrogation of topotecan-induced G2 phase arrest in human HCT116 cells xenografted in mouse hollow fiber model assessed as ratio of cell levels at G2 phase to G1 phase at 10 mg/kg, iv after 30 hrs relative to control; format: functional

Sequence of Voltage-gated inwardly rectifying potassium channel KCNH2 (Q12809 whole entry): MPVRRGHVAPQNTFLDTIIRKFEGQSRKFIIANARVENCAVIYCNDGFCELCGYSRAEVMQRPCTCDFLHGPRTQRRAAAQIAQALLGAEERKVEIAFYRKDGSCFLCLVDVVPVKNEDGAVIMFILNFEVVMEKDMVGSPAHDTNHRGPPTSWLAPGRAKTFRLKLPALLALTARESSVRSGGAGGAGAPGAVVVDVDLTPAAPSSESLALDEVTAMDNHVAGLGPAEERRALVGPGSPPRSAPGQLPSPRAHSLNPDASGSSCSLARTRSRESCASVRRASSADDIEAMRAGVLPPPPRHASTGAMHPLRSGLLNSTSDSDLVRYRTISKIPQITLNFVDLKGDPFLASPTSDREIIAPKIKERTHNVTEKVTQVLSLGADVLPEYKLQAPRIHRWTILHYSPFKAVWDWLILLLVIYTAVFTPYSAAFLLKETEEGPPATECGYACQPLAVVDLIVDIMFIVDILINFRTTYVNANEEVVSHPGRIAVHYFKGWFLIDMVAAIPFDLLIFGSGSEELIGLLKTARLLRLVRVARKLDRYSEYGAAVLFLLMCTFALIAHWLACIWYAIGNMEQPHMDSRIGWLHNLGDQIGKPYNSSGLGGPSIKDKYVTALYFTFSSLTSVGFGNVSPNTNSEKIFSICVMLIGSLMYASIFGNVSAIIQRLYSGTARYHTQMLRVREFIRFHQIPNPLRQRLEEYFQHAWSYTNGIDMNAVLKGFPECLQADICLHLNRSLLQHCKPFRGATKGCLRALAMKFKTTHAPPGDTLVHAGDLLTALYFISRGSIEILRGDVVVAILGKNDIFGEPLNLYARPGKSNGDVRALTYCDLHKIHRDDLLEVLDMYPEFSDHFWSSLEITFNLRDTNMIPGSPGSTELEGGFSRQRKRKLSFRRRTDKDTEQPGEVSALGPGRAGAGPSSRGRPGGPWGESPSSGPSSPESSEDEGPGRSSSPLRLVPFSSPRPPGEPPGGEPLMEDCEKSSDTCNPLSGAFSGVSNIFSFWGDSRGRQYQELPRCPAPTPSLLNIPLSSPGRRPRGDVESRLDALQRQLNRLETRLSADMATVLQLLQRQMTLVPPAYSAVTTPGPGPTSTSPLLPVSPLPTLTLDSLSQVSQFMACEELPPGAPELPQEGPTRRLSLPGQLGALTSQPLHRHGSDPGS

C[C@@H]1NCCC[C@@H]1Nc1ncc(C(N)=O)c2sc(-c3ccccc3)cc12
IC50 [1]: 5.9 µM | IC50 [2]: 0.069 µM

NC(=O)c1cnc(N[C@H]2CCCNC2)c2cc(-n3ccnc3)sc12
IC50 [2]: 0.024 µM

NC(=O)c1cnc(O[C@H]2CCCNC2)c2cc(-c3ccccc3)sc12
IC50 [2]: 0.083 µM | intrinsic clearance (CLint) (Liver): 35 µL/min/mg | intrinsic clearance [3]: > 120 µL/min/mg

NC(=O)c1cnc(N[C@H]2CCCNC2)c2cc(-c3ccccc3)oc12
IC50 [2]: 0.33 µM | solubility [4]: > 1000 µM

NC(=O)c1cnc(N[C@H]2CCCNC2)c2sc(-c3cccc(F)c3)cc12
IC50 [2]: 6.8 µM

C[C@@H]1CC[C@H](Nc2ncc(C(N)=O)c3sc(-c4ccccc4)cc23)[C@H](C)N1 (racemic)
IC50 [1]: 8.4 µM | IC50 [2]: 0.012 µM

Cn1cc(-c2cc3c(N[C@H]4CCCNC4)ncc(C(N)=O)c3s2)cn1
IC50 [2]: 0.006 µM

NC(=O)Nc1sc(-c2ccccc2)cc1C(=O)N[C@H]1CCCNC1
GI25 (SW-620): 0.42 µM | GI50 (SW-620): 0.839 µM | IC50 [1]: > 31.6 µM | GI25 (MDA-MB-231): 0.3 µM | GI50 (MDA-MB-231): 0.596 µM | PF [5]: 11 | solubility [4]: > 2000 µM | GI25 (NCI-H460): 0.62 µM | GI50 (NCI-H460): 1.23 µM | PF [6]: 9 | PF [7]: 67

Nc1ccn([C@@H]2O[C@H](CO)[C@@H](O)C2(F)F)c(=O)n1 [GEMCITABINE]
GI50 (SW-620): 0.84 µM | GI50 (MDA-MB-231): 0.251 µM | GI50 (NCI-H460): 2.08 µM

NC(=O)c1ccc(N[C@H]2CCCNC2)c2cc(-c3cccc(F)c3)[nH]c12
IC50 [1]: 7.7 µM | IC50 [2]: 0.009 µM

NC(=O)c1cnc(N[C@H]2CCCN[C@@H]2CCO)c2cc(-c3ccccc3)sc12 (racemic)
IC50 [1]: > 31.6 µM | IC50 [2]: 0.083 µM

NC(=O)c1ccc(N[C@H]2CCCNC2)c2cc(-c3ccc(F)cc3)[nH]c12
IC50 [1]: 6.7 µM | IC50 [2]: 0.023 µM | solubility [4]: 380 µM (≈ 134 µg/mL)

NC(=O)c1cnc(N[C@H]2CCCNC2)c2sc(-c3ccccc3)cc12
IC50 [1]: > 31.6 µM | IC50 [2]: 2.6 µM

NC(=O)c1cnc(N[C@H]2CCCNC2)c2cc(-c3cnn(Cc4ccccc4)c3)sc12
IC50 [2]: 0.014 µM

NC(=O)c1ccc(N[C@H]2CCCNC2)c2cc(-c3ccccc3)[nH]c12
IC50 [1]: 11.6 µM | IC50 [2]: 0.031 µM | solubility [4]: 280 µM (≈ 93.6 µg/mL) | intrinsic clearance (CLint) (Liver): 21 µL/min/mg | intrinsic clearance [3]: 120 µL/min/mg

NC(=O)c1cnc(N[C@H]2CCCNC2)c2cc(-c3cccs3)sc12
IC50 [1]: > 30 µM | IC50 [2]: 0.015 µM | solubility [4]: > 1000 µM | intrinsic clearance (CLint) (Liver): 9.1 µL/min/mg | intrinsic clearance [3]: 36 µL/min/mg

CCN(c1ncc(C(N)=O)c2sc(-c3ccccc3)cc12)[C@H]1CCCNC1
IC50 [1]: 2.4 µM | IC50 [2]: 0.035 µM

C[C@H]1NCCC[C@@H]1Nc1ncc(C(N)=O)c2sc(-c3ccccc3)cc12
GI25 (SW-620): 0.36 µM | GI50 (SW-620): 0.725 µM | IC50 [1]: > 31.6 µM | IC50 [2]: 0.006 µM | GI25 (MDA-MB-231): 0.15 µM | GI50 (MDA-MB-231): 0.306 µM | half-life [8]: 3.4 h | Vd [9]: 7.1 L/kg | PF [5]: 11 | clearance [10]: 6.3 L/h/kg | clearance [11]: 1.74 L/h/kg | intrinsic clearance (CLint) (Liver): < 5 µL/min/mg | half-life [12]: 9.4 h | PF [6]: 5 | Vd [13]: 4.6 L/kg | half-life [14]: 5.1 h | PF [7]: 124 | Vd [15]: 24 L/kg | intrinsic clearance [3]: < 10 µL/min/mg | clearance [16]: 0.6 L/h/kg

NC(=O)c1cnc(N[C@H]2CCCNC2)c2cc(-c3ccsc3)sc12
IC50 [1]: 28 µM | IC50 [2]: 0.006 µM | solubility [4]: 980 µM (≈ 351 µg/mL) | intrinsic clearance (CLint) (Liver): 29 µL/min/mg | intrinsic clearance [3]: 72 µL/min/mg

CN(c1ncc(C(N)=O)c2sc(-c3ccccc3)cc12)[C@H]1CCCNC1
IC50 [1]: 2.7 µM | IC50 [2]: 0.025 µM | intrinsic clearance (CLint) (Liver): 10 µL/min/mg | intrinsic clearance [3]: 37 µL/min/mg

C[C@@H]1CC[C@H](Nc2ncc(C(N)=O)c3sc(-c4ccccc4)cc23)CN1 (racemic)
IC50 [2]: 0.021 µM

CN1CCC[C@H](Nc2ncc(C(N)=O)c3sc(-c4ccccc4)cc23)C1
IC50 [2]: 0.14 µM

NC(=O)c1cnc(N[C@H]2CCCNC2)c2cc(-c3cn[nH]c3)sc12
IC50 [2]: 0.02 µM

NC(=O)c1cnc(SC2CCCNC2)c2cc(-c3ccccc3)sc12 (racemic)
IC50 [1]: 4.9 µM | IC50 [2]: 0.056 µM | intrinsic clearance (CLint) (Liver): < 5 µL/min/mg | intrinsic clearance [3]: 11 µL/min/mg

NC(=O)c1cnc(N[C@H]2CCCNC2)c2cc(-c3ccccc3)sc12
GI25 (SW-620): 0.49 µM | GI50 (SW-620): 0.97 µM | IC50 [1]: 19.7 µM | IC50 [2]: 0.007 µM | GI25 (MDA-MB-231): 0.27 µM | GI50 (MDA-MB-231): 0.536 µM | half-life [8]: 1.5 h | Vd [9]: 3.7 L/kg | PF [5]: 12 | clearance [10]: 17.7 L/h/kg | solubility [4]: > 1000 µM | clearance [11]: 2.7 L/h/kg | GI25 (NCI-H460): 0.9 µM | GI50 (NCI-H460): 1.8 µM | intrinsic clearance (CLint) (Liver): 9.2 µL/min/mg | half-life [12]: 5.4 h | PF [6]: 5 | Vd [13]: 4 L/kg | half-life [14]: 3.1 h | PF [7]: 28 | Vd [15]: 75 L/kg | intrinsic clearance [3]: 32 µL/min/mg | clearance [16]: 0.66 L/h/kg | Ratio (HCT-116): 3.2

NC(=O)c1cnc(N[C@H]2CCCNC2)c2cc(-c3cccc(F)c3)sc12
GI25 (SW-620): 0.42 µM | GI50 (SW-620): 0.841 µM | IC50 [2]: 0.012 µM | GI25 (MDA-MB-231): 0.32 µM | GI50 (MDA-MB-231): 0.641 µM | half-life [8]: 8.5 h | Vd [9]: 4.4 L/kg | PF [5]: 11 | clearance [10]: 11.8 L/h/kg | solubility [4]: 334 µM (≈ 124 µg/mL) | clearance [11]: 1.68 L/h/kg | GI25 (NCI-H460): 1.45 µM | GI50 (NCI-H460): 2.9 µM | half-life [12]: 5.1 h | PF [6]: 4 | Vd [13]: 4.6 L/kg | half-life [14]: 4.4 h | PF [7]: 38 | Vd [15]: 54.3 L/kg | clearance [16]: 0.6 L/h/kg

NC(=O)c1cnc(N(CCO)[C@H]2CCCNC2)c2cc(-c3ccccc3)sc12
IC50 [1]: > 31.6 µM | IC50 [2]: 0.079 µM

NC(=O)c1ccc(N[C@H]2CCCNC2)c2cc(-c3ccc(Cl)cc3)[nH]c12
IC50 [1]: 4.1 µM | IC50 [2]: 0.015 µM | solubility [4]: 320 µM (≈ 118 µg/mL)

NC(=O)c1cnc(N[C@H]2CNCC[C@@H]2O)c2cc(-c3ccccc3)sc12 (racemic)
IC50 [1]: > 31.6 µM | IC50 [2]: 0.01 µM

NC(=O)c1cnc(N(CCc2ccccc2)[C@H]2CCCNC2)c2cc(-c3ccccc3)sc12
IC50 [2]: 0.66 µM
